# Measurements as given in ChEMBL document CHEMBL1150284, “Synthesis, characterization, and metabolic stability of porphyrin-peptide conjugates bearing bifunctional signaling sequences” (J Med Chem, 2008).
# Numbered stars: 1 amine (or outer) side, 2 acyl side, 3 side chain; on linkers, the order of the positions; unused ones are H or OH. Square brackets hold non-standard residues; d marks the D form. Peptide text beside a SMILES is read from it. * marks the point of attachment. X1 = O=C(COCC(=O)*)Nc1ccc(-c2c3nc(c(-c4ccccc4)c4ccc([nH]4)c(-c4ccccc4)c4nc(c(-c5ccccc5)c5ccc2[nH]5)C=C4)C=C3)cc1; NH(CH2CH2O)6CH2CO = O=C(COCCOCCOCCOCCOCCOCCN[*:1])[*:2]
# What was measured:
# [1] = Drug uptake in human HEp2 cells at 10 uM; format: ADME, cell-based; conditions: hep-2, 10 µM, TDE = time-dependent effect
# In short: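 HEp2 cells seeded 10000/well, grown 36 h, then given 10 µM conjugate (diluted from 10 mM water stock) for 0, 1, 2, 4, 8, 24 h. After PBS wash, lysis in 0.25% Triton X-100/PBS; conjugate read by fluorescence 440/650 nm, cell number by CyQuant.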
# HEp-2 [2] = assay: Cytotoxicity against human HEp2 cells in dark; format: functional, cell-based
# In short: (§1)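 HEp2 cells (DMEM/Advanced MEM 50:50, 5% FBS) plated 10000/well, 36–48 h attachment; exposed to rising conjugate concentrations up to 100 µM overnight in dark. Viability by Cell Titer Blue fluorescence 520/584 nm, normalized to untreated (100%) and 0.2% saponin-treated (0%) cells.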
# HEp-2 [3] = assay: Phototoxicity against human HEp2 cells on exposure of 1 J/cm'2 light; format: functional, cell-based; conditions: HEp-2, light or radiation study
# In short: (§2)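 HEp2 cells plated as for dark assay, loaded with 0, 0.625, 1.25, 2.5, 5, 10 µM conjugate; medium swapped for one with 50 mM HEPES pH 7.4, cells on ice irradiated 20 min by 100 W halogen lamp through 610 nm long-pass filter and water IR filter (~1 J/cm2). Overnight incubation, then Cell Titer Blue viability read as in dark assay.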
# [4] = Stability at pH 7.4 after 24 hrs; format: physicochemical; conditions: buffer, pH 7.4, 24 h
# In short: (§3)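 Nonenzymatic hydrolysis: 100 µM conjugate in 50 mM PBS pH 7.4 or 50 mM acetate buffer pH 5.0, 37 °C for 24 h; products identified by MALDI-TOF MS with CCA matrix.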
# [5] = Stability at pH 5.0 after 24 hrs; format: physicochemical; conditions: buffer, pH 5, 24 h; in short: as §3
# HEp-2 [6] = assay: Cytotoxicity against human HEp2 cells in dark up to 100 uM; format: functional, cell-based; in short: as §1
# HEp-2 [7] = assay: Phototoxicity against human HEp2 cells on exposure of 1 J/cm'2 light up to 10 uM; format: functional, cell-based; in short: as §2
Structure (SMILES),Activity [1],IC50 (HEp-2 [2]),IC50 (HEp-2 [3]),Stability [4],Stability [5],Activity (HEp-2 [6]),Activity (HEp-2 [7])
CC(C)[C@H](NC(=O)[C@H](CCCCN)NC(=O)[C@H](CCCNC(=N)N)NC(=O)[C@H](CCCCN)NC(=O)[C@H](CCCCN)NC(=O)[C@H](CCCCN)NC(=O)[C@@H]1CCCN1C(=O)[C@@H]1CCCN1C(=O)[C@H](C)NC(=O)COCCOCCOCCOCCOCCOCCNC(=O)COCC(=O)Nc1ccc(-c2c3nc(c(-c4ccccc4)c4ccc([nH]4)c(-c4ccccc4)c4nc(c(-c5ccccc5)c5ccc2[nH]5)C=C4)C=C3)cc1)C(=O)N[C@@H](CCC(=O)O)C(=O)N[C@@H](CC(=O)O)C(=O)N1CCC[C@H]1C(=O)N[C@@H](CCCNC(=N)N)C(=O)N[C@@H](CCCCN)C(=O)N[C@@H](CCCCN)C(=O)N[C@@H](CCCNC(=N)N)C(=O)N[C@@H](CCCNC(=N)N)C(=O)N[C@@H](CCC(N)=O)C(=O)N[C@@H](CCCNC(=N)N)C(=O)N[C@@H](CCCNC(=N)N)C(=O)N[C@@H](CCCNC(=N)N)C(=O)N1CCC[C@H]1C(=O)N1CCC[C@H]1C(=O)N[C@@H](CCC(N)=O)C(=O)NCC(=O)O (X1-[NH(CH2CH2O)6CH2CO]APPKKKRKVEDPRKKRRQRRRPPQG-OH),tde,34 µM,7.5 µM,Stable,Stable,,
CC[C@H](C)[C@H](NC(=O)[C@H](CCCCN)NC(=O)[C@@H](NC(=O)[C@H](CCC(N)=O)NC(=O)[C@H](CCCNC(=N)N)NC(=O)COCCOCCOCCOCCOCCOCCNC(=O)COCC(=O)Nc1ccc(-c2c3nc(c(-c4ccccc4)c4ccc([nH]4)c(-c4ccccc4)c4nc(c(-c5ccccc5)c5ccc2[nH]5)C=C4)C=C3)cc1)[C@@H](C)CC)C(=O)N[C@@H](Cc1c[nH]c2ccccc12)C(=O)N[C@@H](Cc1ccccc1)C(=O)N[C@@H](CCC(N)=O)C(=O)N[C@@H](CC(N)=O)C(=O)N[C@@H](CCCNC(=N)N)C(=O)N[C@@H](CCCNC(=N)N)C(=O)N[C@@H](CCSC)C(=O)N[C@@H](CCCCN)C(=O)N[C@@H](Cc1c[nH]c2ccccc12)C(=O)N[C@@H](CCCCN)C(=O)N[C@@H](CCCCN)C(=O)N[C@@H](C)C(=O)N1CCC[C@H]1C(=O)N1CCC[C@H]1C(=O)N[C@@H](CCCCN)C(=O)N[C@@H](CCCCN)C(=O)N[C@@H](CCCCN)C(=O)N[C@@H](CCCNC(=N)N)C(=O)N[C@@H](CCCCN)C(=O)N[C@H](C(=O)NCC(=O)O)C(C)C (X1-[NH(CH2CH2O)6CH2CO]RQIKIWFQNRRMKWKKAPPKKKRKVG-OH),tde,53 µM,9.3 µM,Stable,Stable,,
CSCC[C@H](NC(=O)COCCOCCOCCOCCOCCOCCNC(=O)COCC(=O)Nc1ccc(-c2c3nc(c(-c4ccccc4)c4ccc([nH]4)c(-c4ccccc4)c4nc(c(-c5ccccc5)c5ccc2[nH]5)C=C4)C=C3)cc1)C(=O)NCC(=O)N[C@@H](CC(C)C)C(=O)NCC(=O)N[C@@H](CC(C)C)C(=O)N[C@@H](Cc1cnc[nH]1)C(=O)N[C@@H](CC(C)C)C(=O)N[C@@H](CC(C)C)C(=O)N[C@H](C(=O)N[C@@H](CC(C)C)C(=O)N[C@@H](C)C(=O)N[C@@H](C)C(=O)N[C@@H](C)C(=O)N[C@@H](CC(C)C)C(=O)N[C@@H](CCC(N)=O)C(=O)NCC(=O)N[C@@H](C)C(=O)N[C@@H](Cc1c[nH]c2ccccc12)C(=O)N[C@@H](CO)C(=O)N[C@@H](CCC(N)=O)C(=O)N[C@@H](C)C(=O)N1CCC[C@H]1C(=O)N1CCC[C@H]1C(=O)N[C@@H](CCCCN)C(=O)N[C@@H](CCCCN)C(=O)N[C@@H](CCCCN)C(=O)N[C@@H](CCCNC(=N)N)C(=O)N[C@@H](CCCCN)C(=O)N[C@H](C(=O)NCC(=O)O)C(C)C)C(C)C (X1-[NH(CH2CH2O)6CH2CO]MGLGLHLLVLAAALQGAWSQAPPKKKRKVG-OH),tde,,,Stable,Stable,Not toxic,Not toxic
